Assay outcomes (PubChem BioAssay)
Only some compounds are listed: those with a hit (about 3% of all), similar ones and a draw of the others.
NRP1-CendR mod: modulators of CendR peptide binding to human neuropilin-1; O14786; FAM-RPARPAR peptide binding to NRP-1, fluorescence polarization; inhibition, % at 25 µM; 360,000 compounds, 0.85% hits; AID 602438;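 active means inhibition or corrected inhibition above about 18%, plus a signal ratio from 0.5 to 1.5, limit read from the data, passing the limit was not always enough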
Target sequence (O14786 whole entry, looked up): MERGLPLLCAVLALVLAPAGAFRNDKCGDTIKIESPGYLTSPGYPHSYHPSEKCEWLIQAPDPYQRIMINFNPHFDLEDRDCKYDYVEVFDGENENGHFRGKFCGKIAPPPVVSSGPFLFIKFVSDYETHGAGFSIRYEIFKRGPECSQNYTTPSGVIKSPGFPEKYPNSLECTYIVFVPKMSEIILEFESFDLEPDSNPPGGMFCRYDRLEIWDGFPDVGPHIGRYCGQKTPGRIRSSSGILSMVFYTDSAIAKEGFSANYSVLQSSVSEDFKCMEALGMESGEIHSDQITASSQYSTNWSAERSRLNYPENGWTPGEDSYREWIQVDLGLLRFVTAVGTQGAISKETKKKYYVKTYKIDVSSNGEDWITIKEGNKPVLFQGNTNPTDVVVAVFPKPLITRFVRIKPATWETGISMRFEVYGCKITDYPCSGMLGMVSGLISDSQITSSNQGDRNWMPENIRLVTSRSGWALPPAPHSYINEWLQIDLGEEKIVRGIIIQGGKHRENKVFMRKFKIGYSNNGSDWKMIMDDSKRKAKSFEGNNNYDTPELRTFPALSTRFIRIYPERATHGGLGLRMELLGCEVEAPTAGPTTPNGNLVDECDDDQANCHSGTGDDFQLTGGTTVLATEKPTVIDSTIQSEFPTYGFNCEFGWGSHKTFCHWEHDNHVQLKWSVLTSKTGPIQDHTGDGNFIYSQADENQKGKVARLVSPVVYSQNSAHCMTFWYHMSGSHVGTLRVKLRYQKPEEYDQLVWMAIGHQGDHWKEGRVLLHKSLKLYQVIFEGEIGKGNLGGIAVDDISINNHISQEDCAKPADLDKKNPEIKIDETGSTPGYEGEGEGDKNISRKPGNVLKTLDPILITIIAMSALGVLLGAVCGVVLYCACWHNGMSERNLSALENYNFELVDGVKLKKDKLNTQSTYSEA
DDE Tn7 FP inh: disrupts Tn7 cyclic peptide binding to fibrin D-Dimer-E complex | P02675 | inhibition, % at 8.3 µM | FP displacement of FITC-Tn7 peptide from fibrin DD(E); 0% = median of compound wells per plate | 370,000 compounds, 0.13% hits | AID 720508;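 active means inhibition above the mean of compounds falling within the control limits plus 3 SD of them, cut at about 14% in these data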
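Assay system: human fibrin DD(E) protein / Input: 2 µM fibrin DD(E) / Benchmarks: high control of 10 µM Aha-Tn7 peptide / Measured by: fluorescence polarization of the labelled Tn7 tracer / Medium: Tris buffer with calcium and detergent, pH 7.8 / Timing: 10 min compound pre-incubation, 3 h probe incubation at room temperature / Repeats: one replicate per compound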
Tn6 DDE FP: inhibitors of Tn6 peptide binding to human fibrin DD(E) | Fibrin DD(E) TRITC-Tn6 fluorescence polarization displacement | inhibition, % at 8.3 µM | 370,000 compounds, 0.21% hits;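 active means inhibition above a per-campaign cutoff: mean of compounds within control limits plus 3 SD, cut at about 15% in these data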
KLK7 zymogen act: activators of human kallikrein-7 zymogen; 370,000 compounds, 0.9% hits; purified proKLK7, EDANS-DABCYL substrate fluorescence; 100% is mature enzyme control, 0% vehicle; activation, % at 7 µM;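 active means activation above the mean of all tested compounds plus 3 SD, computed per campaign excluding outliers beyond control limits, cut at about 13% in these data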
PLC-gamma1 inh: PLC-gamma1 (human) inhibition, primary screen. inhibition, % at 12.2 µM. purified PLC-gamma1, fluorogenic substrate, fluorescence. 370,000 compounds, 0.84% hits. AID 720700; in the data active means inhibition above about 9.5%
PLCb3 inh: PLC-beta3 (human) inhibition, primary screen; Q01970; Purified PLC-beta3, fluorogenic substrate, fluorescence; inhibition, % at 12.2 µM; 370,000 compounds, 0.18% hits; AID 720704; in the data active means inhibition above about 11%
Large screens that a line does not name were inactive; ! = not confirmed by another sample.

O=[N+]([O-])c1ccc2nc(COCc3nc4ccccc4[nH]3)[nH]c2c1	none (no result: NRP1-CendR mod, KLK7 zymogen act)
Cc1n[nH]c(C)c1S(=O)(=O)N1CCC(C(=O)O)CC1	none
CN(C)CC/C=C1/c2ccccc2Sc2ccc(Cl)cc21	NRP1-CendR mod 27!
Cc1c(NC(=O)Cn2nc(C(=O)O)c3ccccc3c2=O)c(=O)n(-c2ccccc2)n1C	none
N#Cc1nc(-c2ccco2)oc1NCc1ccc(F)cc1	NRP1-CendR mod 23
COc1ccc(C(CNc2ccc(S(=O)(=O)N3CCCC3)cc2[N+](=O)[O-])N2CCCC2)cc1 (stereo unspecified)	NRP1-CendR mod 26
O=C(NC(=S)Nc1ccccc1N1CCCC1)c1ccco1	NRP1-CendR mod 28.1
COc1ccc(CNC(=O)c2cc3c(=O)n4cccc(C)c4nc3n(CC3CCCO3)c2=N)cc1 (stereo unspecified)	none
Cc1nc2ccc(NC(=O)c3ccc(Cl)s3)cc2s1	KLK7 zymogen act 13
CCOC(=O)[C@@H]1[C@H]2COc3ccccc3[C@@H]2N2C(=O)N(c3cccc(Cl)c3)C(=O)[C@]12C	NRP1-CendR mod 28
O=C(Nc1ccc(N2CCOCC2)cc1)c1cc(-n2cnnc2)ccc1Cl	NRP1-CendR mod 26
Cc1ccc(C)c(NC(=O)Cn2nnc(-c3ccncc3)n2)c1	none (no result: NRP1-CendR mod)
O=C(Cc1ccc(Cl)cc1)NNC(=S)NC(=O)c1cccs1	NRP1-CendR mod 37
Cc1ccc(N2C(=O)C(Cl)=C(NCc3ccccc3)C2=O)c(C)c1	NRP1-CendR mod 21
C=CCn1c(-c2ccc(Cl)cc2)cnc1SC(C)C(=O)NC(N)=O (stereo unspecified)	none
COC[C@H]1CCCN1c1cccc2c1S(=O)(=O)N(C1CC1)CCCO2	none (no result: NRP1-CendR mod)
Cc1cc(NC(=O)c2ccc(NS(=O)(=O)c3ccccc3)cc2)no1	none (no result: NRP1-CendR mod)
CC(C)(C)n1nc(-c2ccc(F)cc2)c2c(N)ncnc21	NRP1-CendR mod 67
CC12CCC(=O)N1C(C(=O)NCCc1ccccc1)CS2 (stereo unspecified)	NRP1-CendR mod 25
CCOc1ccc(NC(=O)/C=C/c2ccccc2)c([N+](=O)[O-])c1	none
COC(=O)c1ccccc1NC(=O)CSc1nc(C)cc(C)n1	NRP1-CendR mod 45
Cn1cc(-c2cc(C(=O)O)on2)cn1	NRP1-CendR mod 25
Cc1ccc(S(=O)(=O)NNC(=O)C(=O)NNS(=O)(=O)c2ccc(C)cc2)cc1	none
Fc1cc(F)c(CSc2nnc(-c3cccnc3)n2Cc2ccccc2)cc1F	none (no result: NRP1-CendR mod)
COc1ccc(NC(=O)c2c(-c3c(Cl)cccc3Cl)noc2C)c(OC)c1	NRP1-CendR mod 26
CC(C)(C)S(=O)(=O)N1C[C@@H]2CC(=O)C=C2[C@H]1CCO	none (no result: NRP1-CendR mod)
Cc1c(CC(=O)O)c(=O)oc2cc(OCc3ccc(F)cc3Cl)ccc12	NRP1-CendR mod 51
COc1ccc(Cn2cc(COC(=O)NCC(C)C)nn2)cc1	none (no result: NRP1-CendR mod)
CC(C)C[C@H]1COc2cccc(F)c2S(=O)(=O)N1Cc1cn(Cc2ccc(Cl)cc2)nn1	none (no result: NRP1-CendR mod)
C[C@@H]1CN([C@@H](C)CO)C(=O)CCCn2cc(nn2)CO[C@H]1CN(C)S(=O)(=O)c1ccc2c(c1)OCCCO2	none
Nc1ncnc2c1C(c1ccccc1)c1c(ccc3ccccc13)O2 (stereo unspecified)	none
O=C(Nc1cccc(Cl)c1)O[C@@H]1CC[C@@]23CCCN2C(=O)CCC[C@H]3C1	none (no result: NRP1-CendR mod, KLK7 zymogen act)
CCC1(C)Nc2ccccc2C(=O)N1O (stereo unspecified)	NRP1-CendR mod 26
CC(=O)Oc1ccc(/C=C2/C(=O)N(c3ccccc3)N=C2C)cc1	PLC-gamma1 inh 31
CCCNC(=O)c1ccc2c(=O)c(O)c(C)[nH]c2c1	NRP1-CendR mod 21
Cc1cc(C)cc(C(=O)OCCCN(C)C2CN(Cc3cn(Cc4ccc([N+](=O)[O-])cc4)nn3)S(=O)(=O)C2)c1 (stereo unspecified)	none (no result: NRP1-CendR mod)
COc1ccc(Cn2ccc3ccc(-c4ccc5ccn(Cc6ccc(F)cc6)c5c4)cc32)cc1	none (no result: NRP1-CendR mod)
Cc1ccc(NC(=O)c2ccccc2[N+](=O)[O-])nc1	NRP1-CendR mod 30
Cc1cc(SCC(=O)N2CCN(C(=O)c3ccco3)CC2)c(C)cc1Br	NRP1-CendR mod 22
Cc1cccc(CN(C)CCc2ccccn2)c1	none
CNc1oc(-c2ccccc2)nc1C#N	none
Cc1ccc(OCCCn2c(CO)nc3ccccc32)cc1	none
C=CCC1(CC=C)CCCN1C(=O)c1cc(COc2cccc(OC)c2)on1	NRP1-CendR mod 21
C=CC[C@@H]1NN2C(=O)[C@@H](C)[C@@H]3c4ccccc4C=NN3[C@@H]2c2ccccc21	none (no result: NRP1-CendR mod)
COC(=O)[C@]12CCCCC=C1N(Cc1ccc(OC)cc1)C(=O)[C@@H]2CC(=O)N1CCCCC1	none (no result: NRP1-CendR mod)
Nc1nc(-c2ccc(Br)s2)c(Br)s1	NRP1-CendR mod 30
Cc1c(NC(=O)Cn2nc(C(F)(F)F)c3c2CCCC3)c(=O)n(-c2ccccc2)n1C	NRP1-CendR mod 23
COc1cccc2c(NCc3ccccc3)nc(-n3c(N)nc4ccccc43)nc12	none (no result: NRP1-CendR mod, KLK7 zymogen act)
O=C1c2cc(Cl)ccc2OC2(CCNCC2)C12CC(c1ccc(Cl)cc1)=NO2 (stereo unspecified)	NRP1-CendR mod 25 (no result: DDE Tn7 FP inh, Tn6 DDE FP, KLK7 zymogen act, PLC-gamma1 inh, PLCb3 inh)
COc1cc2c(cc1OC)C(c1cc(Br)ccc1F)N(C(=O)CCl)CC2 (stereo unspecified)	none
O=C1CCCc2oc3ccc(NS(=O)(=O)c4cccc5cccnc45)cc3c21	none
CC1CN(C(=O)c2ccc(CNS(=O)(=O)c3cccc(Cl)c3)cc2)CC(C)O1 (stereo unspecified)	NRP1-CendR mod 28
COc1ccc(C(C)=O)cc1COC(=O)CCNS(=O)(=O)c1ccc(C(C)=O)cc1	NRP1-CendR mod 44
COc1cc2c(c(OC)c1OC)C(=O)CO2	NRP1-CendR mod 18
COc1ccc(NC(=O)c2cc(CN3C(=O)c4ccccc4C3=O)ccc2OC)cn1	none
CCCN=C1N/C(=C\c2ccco2)C(=O)N1c1ccccc1	NRP1-CendR mod 43
O=C(Cn1cc(C(=O)C2CC2)c2ccccc21)NCC1CCCO1 (stereo unspecified)	none
O=C1C2C(C(=O)N1/N=C/c1cc([N+](=O)[O-])c(O)cc1O)C1C=CC2C12CC2 (stereo unspecified)	PLC-gamma1 inh 29
Cc1[nH]c2ccccc2c1N=Nc1ccc(F)cc1	none
